Reference: ChEMBL document CHEMBL4680236, “Design, synthesis and structure-activity relationships of novel 15-membered macrolides: Quinolone/quinoline-containing sidechains tethered to the C-6 position of azithromycin acylides” (Eur J Med Chem, 2020)
Values after ≈ are worked out from the molar mass of the structure shown.

What was measured:
Staphylococcus aureus [1] = assay: Antibacterial activity against MLSB/methicillin/ciprofloxacin-resistant Staphylococcus aureus PU32 harboring ermA gene assessed as reduction in microbial growth; format: functional
[2] = test system: Staphylococcus epidermidis; assay: Antibacterial activity against methicillin-susceptible Staphylococcus epidermidis ATCC 12228 assessed as reduction in microbial growth; format: functional
Escherichia coli [3] = assay: Antibacterial activity against ESBL negative Escherichia coli 16-7 assessed as reduction in microbial growth; format: functional
Streptococcus pneumoniae [4] = assay: Ratio of MBC to MIC against Erythromycin-susceptible Streptococcus pneumoniae ATCC 49619; format: functional
Pseudomonas aeruginosa = assay: Antibacterial activity against Pseudomonas aeruginosa ATCC 27853 assessed as reduction in microbial growth; format: functional
Haemophilus influenzae [5] = assay: Ratio of MBC to MIC against azithromycin-susceptible Haemophilus influenzae ATCC 49247; format: functional
Enterobacter cloacae = assay: Antibacterial activity against Enterobacter cloacae ATCC 43560 assessed as reduction in microbial growth; format: functional
Streptococcus pneumoniae [6] = assay: Bactericidal activity against Erythromycin-susceptible Streptococcus pneumoniae ATCC 49619; format: functional
In short: (§1)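 Bacteria were exposed to 1- to 8-fold MIC of the sample, then transferred to fresh medium without antibacterial. After further incubation, colonies were counted. MBC was taken as the lowest concentration giving a >3 log10 reduction in colony number.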

Acinetobacter baumannii = assay: Antibacterial activity against Acinetobacter baumannii ATCC 19606 assessed as reduction in microbial growth; format: functional; settings: ATCC 19606 = CIP 70.34 = JCM 6841
Escherichia coli [7] = assay: Antibacterial activity against NDM-1 producing Escherichia coli […] assessed as reduction in microbial growth; format: functional
Klebsiella pneumoniae [8] = assay: Antibacterial activity against NDM-1 producing Klebsiella pneumoniae ATCC BAA-2146 assessed as reduction in microbial growth; format: functional
Staphylococcus aureus [9] = assay: Antibacterial activity against methicillin-resisitant Staphylococcus aureus 16-30 assessed as reduction in microbial growth; format: functional
Staphylococcus aureus [10] = assay: Antibacterial activity against methicillin-susceptible Staphylococcus aureus ATCC 29213 assessed as reduction in microbial growth; format: functional
Streptococcus pneumoniae [11] = assay: Antibacterial activity against Erythromycin-susceptible Streptococcus pneumoniae ATCC 49619 assessed as reduction in microbial growth; format: functional
Streptococcus pneumoniae [12] = assay: Ratio of MBC to MIC against MLSB-resistant Streptococcus pneumoniae 07P390 harboring ermB; format: functional
Haemophilus influenzae [13] = assay: Bactericidal activity against azithromycin-susceptible Haemophilus influenzae ATCC 49247; format: functional; in short: as §1
Haemophilus influenzae [14] = assay: Antibacterial activity against azithromycin-susceptible Haemophilus influenzae ATCC 49247 assessed as reduction in microbial growth; format: functional
Streptococcus pneumoniae [15] = assay: Antibacterial activity against penicillin-susceptible Streptococcus pneumoniae PU09 harboring mef gene assessed as reduction in microbial growth; format: functional
Escherichia coli [16] = assay: Antibacterial activity against ESBL positive Escherichia coli 16-1 assessed as reduction in microbial growth; format: functional
Klebsiella aerogenes = assay: Antibacterial activity against Enterobacter aerogenes ATCC 13048 assessed as reduction in microbial growth; format: functional
Streptococcus pneumoniae [17] = assay: Bactericidal activity against MLSB-resistant Streptococcus pneumoniae 07P390 harboring ermB gene assessed as reduction in microbial growth; format: functional
In short: (§2)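 Bacteria were exposed to 1- to 8-fold their MIC of test sample, then transferred to fresh culture medium without antibacterial compound and incubated for the required time. Colonies were then counted. MBC is the lowest concentration giving a reduction in colony number of >3 Log₁₀.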

Klebsiella pneumoniae [18] = assay: Antibacterial activity against ESBL producing Klebsiella pneumoniae 16-14 assessed as reduction in microbial growth; format: functional
[19] = test system: Staphylococcus epidermidis; assay: Antibacterial activity against methicillin-resistant Staphylococcus epidermidis 16-5 assessed as reduction in microbial growth; format: functional
Staphylococcus aureus [20] = assay: Ratio of MBC to MIC against MLSB/methicillin/ciprofloxacin-resistant Staphylococcus aureus PU32 harboring ermA gene; format: functional
Enterococcus faecalis = assay: Antibacterial activity against vancomycin-susceptible Enterococcus faecalis ATCC 29212 assessed as reduction in microbial growth; format: functional
Streptococcus pneumoniae [21] = assay: Ratio of MBC to MIC against penicillin-susceptible Streptococcus pneumoniae PU09; format: functional
Staphylococcus aureus [22] = assay: Antibacterial activity against MLSB/methicillin-resistant Staphylococcus aureus 15B196 assessed as reduction in microbial growth; format: functional
Shigella = assay: Antibacterial activity against Shigella ATCC 12022 assessed as reduction in microbial growth; format: functional
Enterococcus faecium = assay: Antibacterial activity against vancomycin-resistant Enterococcus faecium ATCC 700221 assessed as reduction in microbial growth
Staphylococcus aureus [23] = assay: Bactericidal activity against MLSB/methicillin/ciprofloxacin-resistant Staphylococcus aureus PU32 harboring ermA gene; format: functional; in short: as §2
Streptococcus pneumoniae [24] = assay: Antibacterial activity against MLSB-resistant Streptococcus pneumoniae 07P390 harboring ermB gene assessed as reduction in microbial growth; format: functional
Streptococcus pneumoniae [25] = assay: Bactericidal activity against penicillin-susceptible Streptococcus pneumoniae PU09 harboring mef gene; format: functional; in short: as §2
Staphylococcus aureus [26] = assay: Bactericidal activity against MLSB/methicillin-resistant Staphylococcus aureus 15B196; format: functional; in short: as §2
Staphylococcus aureus [27] = assay: Ratio of MBC to MIC against MLSB/methicillin-resistant Staphylococcus aureus 15B196; format: functional
Streptococcus pyogenes [28] = assay: Antibacterial activity against MLSB-resistant Streptococcus pyogenes 12-206 harboring ermA gene assessed as reduction in microbial growth; format: functional
Staphylococcus aureus [29] = assay: Antibacterial activity against MLSB/methicillin-resistant Staphylococcus aureus 15B196 assessed as reduction in microbial growth relative to ciprofloxacin; format: functional
Haemophilus influenzae [30] = assay: Antibacterial activity against azithromycin-susceptible Haemophilus influenzae ATCC 49247 assessed as reduction in microbial growth relative to ciprofloxacin; format: functional
Staphylococcus aureus [31] = assay: Antibacterial activity against MLSB/methicillin/ciprofloxacin-resistant Staphylococcus aureus PU32 harboring ermA gene assessed as reduction in microbial growth relative to ciprofloxacin; format: functional
Streptococcus pyogenes [32] = assay: Ratio of MBC to MIC against MLSB-resistant Streptococcus pyogenes 12-206 harboring ermA gene; format: functional
Streptococcus pyogenes [33] = assay: Bactericidal activity against MLSB-resistant Streptococcus pyogenes 12-206 harboring ermA gene; format: functional; in short: as §2

Row | Structure (SMILES) | MIC (Staphylococcus aureus [1]) [µg/mL] | Ratio (Streptococcus pneumoniae [4]) | Ratio (Haemophilus influenzae [5]) | MBC (Streptococcus pneumoniae [6]) [µg/mL] | MIC (Streptococcus pneumoniae [11]) [µg/mL] | Ratio (Streptococcus pneumoniae [12]) | MBC (Haemophilus influenzae [13]) [µg/mL] | MIC (Haemophilus influenzae [14]) [µg/mL] | MIC (Streptococcus pneumoniae [15]) [µg/mL] | MBC (Streptococcus pneumoniae [17]) [µg/mL] | Ratio (Staphylococcus aureus [20]) | Ratio (Streptococcus pneumoniae [21]) | MIC (Staphylococcus aureus [22]) [µg/mL] | MBC (Staphylococcus aureus [23]) [µg/mL] | MIC (Streptococcus pneumoniae [24]) [µg/mL] | MBC (Streptococcus pneumoniae [25]) [µg/mL] | MBC (Staphylococcus aureus [26]) [µg/mL] | Ratio (Staphylococcus aureus [27]) | MIC (Streptococcus pyogenes [28]) [µg/mL] | other results
1 | CC[C@H]1OC(=O)[C@H](C)[C@@H](OC(=O)Cc2ccccn2)[C@H](C)[C@@H](O[C@@H]2O[C@H](C)C[C@H](N(C)C)[C@H]2O)[C@](C)(OC(=O)CCNCCCNc2cc3c(=O)c(C(=O)O)cn(C4CC4)c3cc2Cl)C[C@@H](C)CN(C)[C@H](C)[C@@H](O)[C@]1(C)O | 8 | 1 | 4 | 0.125 (≈ 0.114 µM) | 0.125 | >8 | 64 (≈ 58.2 µM) | 16 | 1 | > 8 | >8 | 1 | > 256 | > 64 | 1 | 1 (≈ 0.909 µM) |  |  |  | MIC [2]: 4 µg/mL; MIC (Escherichia coli [3]): 64 µg/mL; MIC (Pseudomonas aeruginosa): > 64 µg/mL; MIC (Enterobacter cloacae): 64 µg/mL; MIC (Acinetobacter baumannii): > 64 µg/mL; MIC (Escherichia coli [7]): 64 µg/mL; MIC (Klebsiella pneumoniae [8]): > 64 µg/mL; MIC (Staphylococcus aureus [9]): > 64 µg/mL; MIC (Staphylococcus aureus [10]): 8 µg/mL; MIC (Escherichia coli [16]): 32 µg/mL; MIC (Klebsiella aerogenes): 64 µg/mL; MIC (Klebsiella pneumoniae [18]): 64 µg/mL; MIC [19]: > 64 µg/mL; MIC (Enterococcus faecalis): 8 µg/mL; MIC (Shigella): 16 µg/mL; MIC (Enterococcus faecium): > 64 µg/mL
2 | CC[C@H]1OC(=O)[C@H](C)[C@@H](OC(=O)Cc2ccccn2)[C@H](C)[C@@H](O[C@@H]2O[C@H](C)C[C@H](N(C)C)[C@H]2O)[C@](C)(OC(=O)CCNCC/C=C/c2cnc3ccccc3c2)C[C@@H](C)CN(C)[C@H](C)[C@@H](O)[C@]1(C)O | 2 | 1 | 2 | 0.125 (≈ 0.13 µM) | 0.125 | >8 | 16 (≈ 16.6 µM) | 8 | 1 | > 32 | 4 | 1 | 64 | 8 (≈ 8.31 µM) | 4 | 1 (≈ 1.04 µM) | > 256 | >4 |  | 
3 | CC[C@H]1OC(=O)[C@H](C)C(=O)[C@H](C)[C@@H](O[C@@H]2O[C@H](C)C[C@H](N(C)C)[C@H]2O)[C@](C)(OC)C[C@@H](C)C(=O)[C@H](C)[C@H]2N(CCCCn3cnc(-c4cccnc4)c3)C(=O)O[C@]12C [TELITHROMYCIN] | 2 |  |  | ≤ 0.008 | ≤ 0.008 | >8 |  | 4 | 0.25 | > 0.125 |  | 2 | 4 |  | 0.016 | 0.5 (≈ 0.616 µM) |  |  | 0.25 | fold change (FC) (Staphylococcus aureus [29]): >52; fold change (FC) (Haemophilus influenzae [30]): 407; fold change (FC) (Staphylococcus aureus [31]): 0.0032
4 | CC[C@H]1OC(=O)[C@H](C)[C@@H](OC(=O)Cc2ccccn2)[C@H](C)[C@@H](O[C@@H]2O[C@H](C)C[C@H](N(C)C)[C@H]2O)[C@](C)(OC(=O)CCN2CCN(c3cc4c(cc3F)c(=O)c(C(N)=O)cn4C3CC3)CC2)C[C@@H](C)CN(C)[C@H](C)[C@H]2OC(=O)O[C@@]21C | 32 | 2 |  | 8 (≈ 7.14 µM) | 4 | 1 | > 256 | 256 | 8 | 32 | >8 | 2 | 32 | > 256 | 32 | 16 (≈ 14.3 µM) | > 256 | >8 | 16 | Ratio (Streptococcus pyogenes [32]): 1; MBC (Streptococcus pyogenes [33]): 16 µg/mL (≈ 14.3 µM)
